# From PubChem
# Compounds with a hit are over-represented: about 3.1% of the library has one in this group of screens.
# KCNQ1 block: human KCNQ1 channel inhibition. CHO-K1 KCNQ1, FluxOR thallium flux fluorescence; stronger effect = higher value. 310,000 tested, 1.3% active. P51787. B-score at 10 µM;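 active means compounds whose thallium flux B-score, printed positive for inhibition, exceeds three library SD while starting fluorescence stays within three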;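 further: channel opened by potassium depolarization with thallium stimulus after 20 min compound exposure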
# hERG rescue: hERG (human) protection from proarrhythmic block | Q12809 | CHO-hERG, FluxOR thallium flux, dofetilide IC70 present | activation (rescue from dofetilide block), less the hit threshold, % at 10 µM | 310,000 tested, 0.51% active;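 active means activation above the mean of controls blocked by dofetilide plus 5 SD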;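 further: thallium influx through hERG after potassium depolarization seen as dye fluorescence rise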
# KCNQ1 pot: human KCNQ1 channel potentiation or activation | AID 2648 | P51787 | B-score at 10 µM | CHO-K1 KCNQ1, thallium flux FluxOR fluorescence; stronger effect = higher value | 310,000 tested, 0.35% active;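 active means fluorescence ratio B-score, a plate-corrected score, at least three library SD, with initial intensity B-score within 5 SD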
#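 Assay system: stable KCNQ1 CHO-K1 line; medium: assay buffer, equal DMSO in all wells; timing: 90 min dye loading and 20 min compound exposure, both at room temperature; technique: kinetic FluxOR thallium fluorescence, 10-s 1-Hz baseline, 110-s post-stimulus read; read-out basis: B score of baseline-normalized fluorescence ratio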
# KCNK3 inh: human KCNK3 channel inhibition, primary screen; AID 602410; O14649; CHO-KCNK3 thallium flux, FluxOR fluorescence; stronger effect = lower value; 340,000 tested, 0.84% active; B-score at 10 µM;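 active means B-score under library mean minus 4 SD, starting fluorescence ratio at most library mean plus 5 SD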;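 further: more negative B-score means stronger inhibition of thallium flux through KCNK3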
# Target sequence (O14649 whole entry, looked up): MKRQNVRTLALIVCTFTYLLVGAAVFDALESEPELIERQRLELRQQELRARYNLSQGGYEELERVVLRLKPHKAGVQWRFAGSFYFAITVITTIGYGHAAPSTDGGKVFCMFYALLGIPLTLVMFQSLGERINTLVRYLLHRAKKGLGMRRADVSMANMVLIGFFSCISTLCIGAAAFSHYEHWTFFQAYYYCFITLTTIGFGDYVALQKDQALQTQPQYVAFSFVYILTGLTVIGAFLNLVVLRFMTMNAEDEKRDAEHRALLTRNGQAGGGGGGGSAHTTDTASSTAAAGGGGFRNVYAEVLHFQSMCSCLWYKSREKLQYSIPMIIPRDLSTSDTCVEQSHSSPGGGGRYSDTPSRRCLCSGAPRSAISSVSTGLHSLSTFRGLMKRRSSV
# KCNK9 block: blocks the human KCNK9 two-pore domain potassium channel; Q9NPC2; HEK293 KCNK9, FluxOR thallium flux fluorescence; stronger effect = lower value; B-score at 10 µM; 310,000 tested, 1.2% active;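 active means ratio B-score over 3 SD below the library mean, with starting fluorescence within 5 SD of its mean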;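 further: negative B-score means less thallium flux so channel inhibition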
# The depositor's hits bear a star; i = inactive; . = no result shown.
SMILES,KCNQ1 block,hERG rescue,KCNQ1 pot,KCNK3 inh,KCNK9 block
O=C(c1ccc2c(c1)OCCO2)N1CCN(Cc2c(F)cccc2Cl)CC1,.,.,.,i,.
CN1C(=O)/C(=C/c2cn(CC(=O)N3CCCCC3)c3ccccc23)c2ccccc21,i,-17,i,.,i
O=C(COC(=O)c1ccc(Cl)c(S(=O)(=O)N2CCOCC2)c1)NCc1ccco1,i,-9,i,i,i
Cc1cc(S(=O)(=O)Nc2ccc(C(=O)N3CCN(C(=O)c4ccco4)CC3)cc2)ccc1F,i,7.5*,i,i,i
CC(C)c1nnc(SCC(=O)NC2CCCCC2)n1C,i,-1,i,i,i
CNC(=S)NC(CC(=O)OC)c1ccc2c(c1)OCO2 (configuration not stated),i,-2,i,i,i
COc1ccc(-c2nn(-c3ccccc3)cc2C(=O)O)cc1N,i,-8,i,i,i
O=C(c1cc2nc(-c3cccs3)cc(C(F)(F)Cl)n2n1)N1CCCc2ccccc21,i,-8,i,i,-6.7*
Cc1ccc(/C=c2/sc3n(c2=O)CCCN=3)o1,6*,-14,i,i,i
Cc1ccc(S(=O)(=O)CCC(=O)OCc2ccccc2F)cc1,i,-10,i,i,i
Cc1ccsc1/C=N/Nc1ncc(Cl)cc1Cl,6*,-9,i,i,i
O=C(N/N=C/c1cccnc1)c1cc(Br)ccc1O,i,-2,i,i,i
CCN(CC1COc2ccccc2O1)C(=O)c1ccc(Cl)c(S(=O)(=O)N2CC(C)OC(C)C2)c1 (configuration not stated),i,-15,i,i,i
CCCCNC(=O)COC(=O)c1ccc(NC(C)=O)cc1,i,3,i,i,i
CCCN1Cc2cccc(C(=O)Nc3ccc(C)cc3)c2C1=O,i,-11,i,i,i
COc1ccccc1CN(C)C(=O)c1ccc(COc2ccccc2)cc1,i,-13,i,i,i
COc1ccc(-c2nn(-c3ccccc3)cc2/C=N/NC(=O)c2ccc(Br)o2)cc1,11*,-14,i,-9.6*,-6.7*
O=C(Nc1ccccc1Cl)NC1(C(=O)NCc2cccnc2)CCCCC1,i,-8,i,i,i
CC(NC(=O)NC1CCCCC1)c1ccccc1 (configuration not stated),i,7.3*,i,i,i
O=c1[nH]cc(N=Cc2cc(Cl)cc(Cl)c2O)c(=O)[nH]1,i,2,18*,i,i
COc1ccc(N2CCN(C(=O)CN(C3CCCCC3)S(C)(=O)=O)CC2)cc1,i,32*,i,i,i
Cn1c2ccccc2c2c(C(=O)NCc3ccco3)cn(C3CCCCC3)c(=O)c21,i,-11,i,i,i
O=[N+]([O-])c1c(NCCCO)cc(Sc2ccc(Cl)cc2)c2nonc12,i,-12,i,i,i
O=C(N/N=C1/C(=O)c2cccc3cccc1c23)c1ccc(Cl)cc1,i,53*,41*,i,i
O=C(Cn1c(-c2ccccc2)c[n+]2ccsc12)c1ccc(Br)cc1,i,-2,i,i,i
SMILES,KCNQ1 block,hERG rescue,KCNQ1 pot,KCNK3 inh,KCNK9 block
S=c1[nH]nc(-c2ccco2)n1/N=C/c1cccc(Cl)c1Cl,i,0,15*,i,i
S=C1N(c2ccccc2)C(c2ccccc2)N2CCCN12 (configuration not stated),i,-7,8*,i,i
Cc1cccc(NC(=O)CSCC(=O)Nc2ccccc2N2CCCCC2)c1,i,-9,i,i,i
COc1ccccc1-c1cccc([C@@H]2C[C@H]3[C@H](CON3C)CN2C(C)=O)c1,.,.,.,i,.
CCCc1nnc(NC(=O)CCC(=O)N2CCN(Cc3ccc(Cl)cc3)CC2)s1,i,-5,i,i,i
COc1ccc(S(=O)(=O)N/N=C\c2ccccc2F)cc1,i,-12,i,i,i
Cc1ccc2oc(C(=O)N3CCN(CCO)CC3)c(C)c2c1,i,8.5*,9*,i,i
CC(CCc1ccc(O)cc1)NCCC(c1ccccc1)c1ccccc1 (configuration not stated),i,-22,i,i,i
CSc1nc(Cl)c(Cc2ccc(OC(C)C)cc2)c(N2CCOCC2)n1,7*,-3,i,i,-7.5*
CCOC(=O)Nc1ccc2c(c1)Nc1ccccc1S2,i,-7,i,i,-6.6*
CC(=NC1CCCC1)c1c(C)[nH]n(-c2nc3ccccc3s2)c1=O,i,6.2*,i,i,i
CCCC(=O)NC1=C(Cl)C(=O)c2ccccc2C1=O,.,.,.,-9.3*,.
CCC1C/C(=C\c2cc(OC)c(OC)cc2OC)C(=O)/C(=C/c2cc(OC)c(OC)cc2OC)C1 (configuration not stated),7*,-9,i,-11*,i
O=P(c1ccccc1)(c1ccccc1)c1cc(Br)cc(Br)c1OCCO,i,-13,i,i,i
CC(C)c1ccc(/C=C2\Oc3c(ccc(O)c3CN3CCN(C)CC3)C2=O)cc1,i,-21,i,i,i
CCN(CC)S(=O)(=O)c1ccc(N2CCCCC2)c(NC(=O)/C=C/c2cc(OC)c(OC)c(OC)c2)c1,i,-9,i,i,-6.9*
CCn1c2ccccc2c2cc(N=C3SC(CC(=O)Nc4ccccc4OC)C(=O)N3CCOC)ccc21 (configuration not stated),i,-4,i,i,-7.1*
Cc1nc(NCC2CCCO2)c2oc3ccccc3c2n1 (configuration not stated),i,-14,i,i,i
N#Cc1cc(C(=O)c2cc(F)ccc2O)cn(-c2nccs2)c1=O,8*,-13,i,i,i
C=CCn1c(=S)[nH]c2sc3c(c2c1=O)CCC3,i,16*,i,i,i
COc1ccc(C(=O)Nc2oc(-c3ccccc3)c(-c3ccccc3)c2C#N)cc1,7*,-16,i,i,i
COC(=O)NC(=S)Nc1ccc(Oc2ccc(Cl)cc2Cl)c(Cl)c1,i,-3,16*,i,i
CCC(NC(=O)CCl)c1ccc(C)cc1 (configuration not stated),i,-2,i,i,i
O=C(CSc1nc(-c2ccc(Cl)cc2)cs1)Nc1cccc([N+](=O)[O-])c1,6*,-17,i,i,i
CCOc1ccccc1C(=O)NCC(=O)NCC(c1ccco1)N1CCCCC1 (configuration not stated),i,-10,i,i,i
O=C(/C(=C/O)N=Nc1ccccc1)c1ccncc1,i,-8,i,i,-7.6*
